UPR XBP1 act = adaptive UPR (XBP1) activation; CHO-XBP1 luciferase reporter, IRE1-XBP1 UPR activation, luminescence; percent of tunicamycin response, DMSO as zero; activation, % at 20 µM; 330,000 compounds, 0.33% hits;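 active = versus positive control, 20 µM dose yields 30% or more activation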;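 also: 100% = tunicamycin at 10 µg/mL and 0% = DMSO only wells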
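Test system: CHO-XBP1 luciferase reporter cells | Buffer or medium: Serum-containing F12 medium, 10% FBS | Schedule: 6 h compound exposure at 37 °C, 5% CO2 | Detection: Steady-Glo luciferase glow luminescence, 10 min after reagent addition | Read-out basis: Activation, % of tunicamycin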
UPR CHOP act = activators of apoptotic arm of unfolded protein response (CHOP); activation, % at 10 µM; CHO-CHOP luciferase reporter, UPR activation, luminescence; percent of tunicamycin response over DMSO baseline; AID 449763; 330,000 compounds, 0.34% hits;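 active = at 10 µM dose, activation of 40% or more, normalized to positive control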;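 also: 100% = tunicamycin at 10 µg/mL and 0% = DMSO alone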
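Test system: CHO-CHOP cells, stable luciferase reporter of PERK-eIF2a-CHOP signalling | Quantity: 500 CHO-CHOP cells per well | Buffer or medium: F12 plus 10% serum | Compound dosing: 10 µM single point, 0.5% DMSO | Schedule: 6 h compound treatment, 37 °C | Signal: Luciferase luminescence | Control set: Tunicamycin high control, DMSO low control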
CHOP inhibitor = blocks CHOP induction under ER stress; CHO-K1 CHOP-promoter luciferase, tunicamycin-induced, 15-18 h; AID 2732; inhibition, % at 10 µM; 220,000 compounds, 3.8% hits;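 active = compounds that reduced the stress-induced luciferase reporter signal by more than about 70% of percent inhibition, limit read from the data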;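 also: 0% = tunicamycin plus vehicle and 100% = wells without tunicamycin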
PvdQ inh = blocks Pseudomonas aeruginosa PvdQ acylase activity; purified PvdQ acylase, fluorescence plate reader; inhibition, % at 10 µM; 340,000 compounds, 0.063% hits; AID 488965; in the data active = inhibition above about 30%, passing the limit was not always enough;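 also: 0% = vehicle neutral wells and 100% = reference inhibitor wells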
* = called active by the depositor; / = not tested or not shown. This is one part of a sample in which hits are shown more often than they occur.

SMILES	UPR XBP1 act	UPR CHOP act	CHOP inhibitor	PvdQ inh
CCOC(=O)C1=C(N)N2C(=O)C(C)SC2=C(C(=O)OC)C1c1ccccc1OC (stereo not given)	-3	8	82*	0
CCOC(=O)c1sc(-c2ccc(Br)cc2)cc1N	5	4	81*	-11
COc1ccc(-c2csc(C3=C(O)CN(Cc4ccc(S(N)(=O)=O)cc4)C3=N)n2)cc1OC	-1	-2	56	-19
O=C(Nc1ccc(-c2nc3ccccc3[nH]2)cc1)c1c(F)c(F)c(F)c(F)c1F	0	-1	-19	1
COc1ccc(/C=C/C(=O)c2ccoc2)cc1	4	5	-38	40*
COc1ccc(S(=O)(=O)N2CCOCC2)cc1NC(=O)C1CCCCN1S(=O)(=O)c1ccccc1 (stereo not given)	/	/	/	-12
COc1ccc(N2C(=O)CC(Sc3ncn[nH]3)C2=O)c(OC)c1 (stereo not given)	-1	11	91*	-9
O=C(Cc1ccccc1)Nc1cc(Cl)ccc1Sc1ccccc1	-1	0	65	2
Cc1ccc(/C(N)=N/OC(=O)c2cc(-c3ccccc3)nc3ccccc23)cc1	1	4	43	-10
CC(=O)C1=C(c2ccccc2)NC(=O)NC1c1ccccc1OCC(=O)Nc1ccccc1 (stereo not given)	-1	-1	72*	9
COc1cc(/C=C/[N+](=O)[O-])ccc1OCc1cccc(C(=O)O)c1	-9	-8	77*	/
Cc1ccc2nc(-c3ccccc3)cn2c1	-17	-11	76*	-5
CCc1nc2ccc(C(=O)NCCc3ccccc3OC)cc2nc1CC	2	2	/	-10
CCCCCOc1ccc(C(=O)CCC(=O)NC(C)c2ccc(S(N)(=O)=O)cc2)cc1 (stereo not given)	-2	2	/	-4
COc1ccc(C(=O)/C=C2\C(=O)Nc3ccc(Br)cc32)cc1	/	/	/	-6
CCOc1ccc(N2CC(C(=O)Nc3ccc(S(=O)(=O)NCC4CCCO4)cc3)CC2=O)cc1 (stereo not given)	4	0	/	-19
CSc1nc(N)c2ncn([C@@H]3O[C@H](COP(=O)(O)OP(=O)(O)OP(=O)(O)O)[C@H](O)C3O)c2n1 (stereo not given in full)	/	/	11	/
COc1ccc(-c2cn3cccnc3n2)cc1NC(=O)c1ccc(Br)o1	4	1	86*	-10
O=C(O)c1cccc(N/N=C/c2ccc(OC(F)(F)F)cc2)c1	-10	-8	/	7
CCOC(=O)c1c(C)nc2ccccc2c1-c1ccccc1	-1	0	36	6
CSc1ncc(CN2CCc3c([nH]c4ccccc34)C2c2cccc(C)n2)cn1 (stereo not given)	-2	1	-1	15
Cc1ccc(CCNC(=O)CN2C(=O)COc3ccccc32)cc1	-3	-2	43	-8
Cc1ccc(C(=O)/C=C/c2c[nH]c3ccccc23)cc1	-1	6	81*	-5
COc1ccc(-c2cc(=O)c3ccccc3s2)cc1	3	0	61	41*
O=C(OCn1ncc(Cl)c(Cl)c1=O)c1ccccc1Cl	/	/	107*	3
SMILES	UPR XBP1 act	UPR CHOP act	CHOP inhibitor	PvdQ inh
CCOC(=O)c1csc(NC(=O)COc2ccc(Cl)cc2Cl)n1	-5	1	71*	14
Cc1c(C(=O)NN)[nH]c2ccc([N+](=O)[O-])cc12	-2	0	0	/
CCOC(=O)c1[nH]c2cc3c(cc2c1NC(=O)CN1CC(C)CC(C)C1)OCO3 (stereo not given)	-4	0	79*	-6
Oc1ccccc1-c1cc(C(F)(F)F)nc(-c2ccccc2)n1	-2	-2	73*	-11
C=C(C)C1CC=C(C)/C(=N\NC(=O)CCC(=O)Nc2ccc(C)c(C)c2)C1 (stereo not given)	-1	3	77*	-8
O=C(Nc1ncc(Cc2ccc(SC(F)F)cc2)s1)c1ccc(OC(F)F)cc1	14	3	72*	-3
O=C(NN=C1c2ccccc2-c2ccccc21)c1cccc(Br)c1	9	39	77*	-16
Cc1csc(NC(=O)C(CC(C)C)NS(=O)(=O)c2ccc3c(c2)oc(=O)n3C)n1 (stereo not given)	1	2	97*	-13
OCCC1CN(Cc2cccn2-c2nccs2)CCN1Cc1ccc(F)c(F)c1 (stereo not given)	-2	-1	7	-7
O=c1c2c(nc3n1CCCCC3)-c1ccccc1CC21CCCCC1	-1	3	-7	-22
O=C(CN1CCCc2ccccc21)Nc1ccc(F)cc1[N+](=O)[O-]	-3	2	74*	0
CCOC(=O)Cn1c(C)c(Br)c(=O)c2cccc(C)c21	0	3	92*	-6
N=C(N)SCCc1ccc(CCSC(=N)N)cc1	/	/	5	/
C[C@H]1CN([C@@H](C)CO)C(=O)c2cccc(NS(=O)(=O)c3ccc(F)cc3)c2O[C@H]1CN(C)S(=O)(=O)c1cn(C)cn1	-3	1	/	-17
CC(=O)c1nn(-c2cccc(Br)c2)cc1C(=O)c1ccccc1	2	0	74*	0
Clc1ccc2scc(CN3CCCCC3)c2c1	-3	0	26	33*
O=C(Nc1ccc(C(=O)O)cc1)Nc1cccc([N+](=O)[O-])c1	-3	0	21	-9
CC1(NC(=O)c2ccccc2)CCN(CCCc2ccccc2)C1=O (stereo not given)	3	2	/	-16
CCOc1ccccc1NC(=O)CSc1nnc(-c2cccnc2)o1	1	0	/	0
O=S(=O)(NCc1cc(-c2ccccc2Cl)no1)c1ccc(Cl)cc1	3	2	74*	6
CCCCOc1ccccc1Cn1c(=O)oc2ccccc21	-8	-1	88*	2
CCc1noc(C)c1C(=O)N1CCN(S(=O)(=O)c2ccccc2C(F)(F)F)CC1	-2	-1	/	-16
O=C(Cc1cccs1)N(CC1CCCO1)C1(C(=O)NC2CCCC2)CCCCC1 (stereo not given)	-2	1	9	5
O=C(CNC(=O)C1CCCCC1)OCn1nnc2ccccc2c1=O	-2	1	36	-18
Cc1ccc(OCC(=O)NNC(=O)Nc2ccc(Cl)cc2)c(Br)c1	1	1	/	-7
SMILES	UPR XBP1 act	UPR CHOP act	CHOP inhibitor	PvdQ inh
COc1cc(NC(=O)c2cc(C3CC3)on2)c(OC)cc1Cl	-4	-2	84*	18
CCC(C)n1cnc2c(c1=O)c1nc3ccccc3nc1n2-c1ccc2c(c1)OCCO2 (stereo not given)	-2	-1	83*	-3
Cc1cc(NC(=O)CSc2nc3ccsc3c(=O)n2CCCC(=O)NCCc2ccccc2)no1	-2	-1	20	-15
CCOC(=O)c1c(-c2ccc(C)o2)csc1NC(=O)CN(C)CC(=O)Nc1ccc(C)cc1	-2	1	89*	-16
CC(C)N(Cc1nc(-c2ccc(Cl)cc2)no1)C(=O)CCC1CCCC1	-4	1	84*	-18
O=C(/C=C/c1cccc([N+](=O)[O-])c1)N1CCN(c2ccccn2)CC1	-7	-1	/	-7
O=C(Nc1ccccc1)N(C1=NCCC1)c1ccc(OC(F)F)cc1	-1	1	81*	7
O=S(=O)(c1ccc(S(=O)(=O)N2CCN(C/C=C/c3ccccc3)CC2)cc1)N1CCCC1	-2	-3	87*	-8

Assay outcomes: PubChem, several laboratories
